Hits are enriched below; roughly 10% of the tested compounds scored in any of these assays.
PMI act satM6P = human PMI activators, high substrate, primary screen, biochemical, fluorescence intensity, near-saturating mannose 6-phosphate; coupled PMI enzyme assay, resazurin fluorescence, 20 min; active compounds read high; 1 = untreated enzyme, 0 = substrate-free blank; Mannose-6-phosphate isomerase (Homo sapiens), P34949; activation factor at 20 µM; 190,000 tested, 0.34% active;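 active = activation factor of 2 or more at 20 µM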
Target sequence (P34949 whole entry, looked up): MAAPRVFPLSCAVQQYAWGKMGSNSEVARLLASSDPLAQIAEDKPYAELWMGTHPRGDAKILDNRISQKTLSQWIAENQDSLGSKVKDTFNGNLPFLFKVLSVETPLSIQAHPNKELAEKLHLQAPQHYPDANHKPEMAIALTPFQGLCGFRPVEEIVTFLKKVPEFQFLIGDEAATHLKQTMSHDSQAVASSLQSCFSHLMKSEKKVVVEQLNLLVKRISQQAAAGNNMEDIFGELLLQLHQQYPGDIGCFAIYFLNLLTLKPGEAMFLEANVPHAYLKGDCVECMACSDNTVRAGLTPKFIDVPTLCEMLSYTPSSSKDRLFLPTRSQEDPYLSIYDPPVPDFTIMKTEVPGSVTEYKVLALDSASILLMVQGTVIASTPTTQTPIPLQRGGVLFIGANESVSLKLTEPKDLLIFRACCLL
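Test system: human phosphomannose isomerase with PGI, G6PDH, diaphorase coupling enzymes; Amount: PMI at 15 ng/mL final; Reagent: Mannose-6-phosphate 1.0 mM (near-saturating) plus 0.22 mM NADP+; Timing: 20 min, room temperature; Technique: resorufin fluorescence at Ex 544/Em 590 nm; Dosing: 20 µM single dose.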
WT yeast gro inh = growth inhibition of WT strain, primary screen, mitochondrial fusion inhibitor project, WT and mutant strains, chemical genetic | 190,000 tested, 2.1% active | inhibition, % at 10 µM | mitochondrial fusion phenotypic screen; in the data active = inhibition above about 58%; tested in S. cerevisiae
Lmaj promast = Leishmania major promastigote growth inhibition, primary screen | AID 1063, 2008 | inhibition, % at 10 µM | Leishmania major promastigotes, resazurin fluorescence viability | 200,000 tested, 9% active; in the data active = inhibition above about 50%;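 note: promastigotes grown with compound for 44 hours at 28 °C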
Diaph act CS = compounds boosting diaphorase resazurin reduction – biochemical, uHTS, resorufin fluorescence, counter-screen for diaphorase-coupled primary assays, primary screen; Diaphorase/resazurin coupled assay, 16 min; active compounds read high; 1 = vehicle wells, 0 = NADH-free wells; activation factor at 20 µM; 190,000 tested, 0.005% active; AID 1229, 2008;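 active = diaphorase activity raised at least twofold by the compound at 20 µM; inactive = activation factor below 2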
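Assay system: bacterial diaphorase enzyme (C. kluyveri) / Input: enzyme 0.07 U/mL final / Medium: 50 mM HEPES pH 7.4 with 4.542 mM MgCl2, 0.005% Tween 20 / Doses: single compound dose of 20 µM, 1% DMSO final / Incubation: 16 min enzyme reaction, ambient temperature / Signal: fluorescence, excitation 544 nm and emission 590 nm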
PMI act = activators of human PMI, primary screen, biochemical, fluorescence intensity, near-Km mannose 6-phosphate | activation factor at 20 µM | Mannose-6-phosphate isomerase (Homo sapiens), P34949 | purified human PMI, coupled resazurin fluorescence, 20 min; active compounds read high; 1 = vehicle control, 0 substrate-free wells | 190,000 tested, 0.005% active;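 active = activation factor of 2 or more at 20 µM, relative to plate controls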
* marks the source's active call; other numbers are inactive results; . = no result given.

SMILES | PMI act satM6P | WT yeast gro inh | Lmaj promast | Diaph act CS | PMI act
OC(COc1ccccc1Cl)CN1CCN(CC(O)COc2ccccc2Cl)CC1 (centres undefined) | 1 | 18.7 | 88.4* | 1.1 | 1
CCOC(=O)N1CCN(C(=O)/C(=C/c2ccc(Br)cc2)NC(=O)c2ccc(OC)cc2)CC1 | 1 | 17.4 | -4.2 | 0.9 | 1.1
COc1ccc(NC(=S)Nc2cccc(C(F)(F)F)c2)c(C)c1 | 1 | 28.2 | 11.3 | 0.9 | 1
O=C(CCC(=O)N1CCOCC1)Nc1nnc(C2CCCCC2)s1 | 1.1 | 22.6 | -8.4 | 1 | 1
COc1cccc2cc(/C(C)=N/Nc3nc(-c4cc(C)ccc4C)cs3)c(=O)oc12 | 1.9 | 5.9 | -6.0 | 1 | 1.5
C=CCNC(=O)COC(=O)COc1ccc(Cl)cc1 | 1 | 7.7 | -0.2 | 0.9 | 1.1
O=C(Cn1cnc([N+](=O)[O-])n1)N/N=C/c1ccc2ccccc2c1 | 0.9 | -11.6 | 96.2* | 0.9 | 0.8
CC1CCc2c(sc3nc(SCC(=O)NCc4ccco4)nc(N)c23)C1 (centres undefined) | 0.9 | -3.6 | 14.5 | 0.7 | 0.9
CN1CCN(/N=C/c2ccc(Cl)c(Cl)c2)CC1 | 1 | 7.1 | 97.5* | 0.9 | 0.9
Cc1ccsc1/C=C(\C(=O)c1ccc(OC(C)C)cc1)c1nc2ccccc2o1 | 0.6 | -4.2 | 100.1* | 0.9 | 0.9
Cc1ccc(Nc2ncnc3ccccc23)cc1 | 1 | 6.3 | 36.2 | 0.9 | 1
Cc1cc(OCC(=O)NC(C)c2ccccc2)ccc1[N+](=O)[O-] (centres undefined) | 0.9 | 15.8 | -1.1 | 0.8 | 0.9
CC(=O)Nc1ccccc1Nc1cc(C#N)c(C#N)cc1[N+](=O)[O-] | 1.1 | . | 96.7* | 1 | 1.1
CC1CC(C)CN(C(=O)CSc2nc(N)cc(=O)[nH]2)C1 (centres undefined) | 1.1 | -10.2 | 2.4 | 1 | 1
COc1cc(OC)cc(C(=O)NCCCN2CCOCC2)c1 | 1.1 | -16.2 | -1.3 | 0.9 | 1.1
CN1CCN(/N=C/c2ccc(N(C)c3ccccc3)cc2)CC1 | 1 | -3.4 | 83.1* | 0.9 | 1.1
CC(C)c1ccc(NC(=O)NC2CCN(CC(=O)Nc3cccc4ccccc34)CC2)cc1 | 0.9 | 9.5 | 58.5* | 0.8 | 0.8
CCOC(=O)c1cc(-c2ccccc2)n(CCC(=O)N2CCN(c3ccccn3)CC2)c1C | 0.9 | 5.7 | 1.5 | 0.8 | 1
CCCC(C(=O)NCC1CCCO1)N(Cc1ccco1)C(=O)CNS(=O)(=O)c1ccccc1 (centres undefined) | 1.1 | 10.5 | 23.8 | 0.9 | 1.1
C/C(=N\N(C)C)C1=C(O)c2ccccc2C1=O | 0.9 | -9.4 | -3.4 | 0.9 | 1
C=CCN1C(=O)CSc2ccc(C(=O)NCCC3=CCCCC3)cc21 | 0.9 | 31.6 | 75.5* | 0.7 | 0.9
C=CCn1c(=O)/c(=C2/SC(C)=C(C)N2CC)s/c1=C1/C(=O)N(CC)C(=S)N1c1ccccc1 | 1 | 9.9 | 2.9 | 0.9 | 1
CC[n+]1c(/C=C(/C)SC)sc2ccccc21 | 1.4 | -6.0 | 82.5* | 0.8 | 1.1
COc1ccc2c(c1)CCc1c(C(=O)N(C)c3ccccc3)noc1-2 | 1 | 28.4 | 19.4 | 0.9 | 1.1
CCC(CC)C(=O)N(CCc1ccc(OC)cc1)Cc1nc2ccccc2c(=O)[nH]1 | 1 | 16.1 | 100.2* | 0.9 | 1
SMILES | PMI act satM6P | WT yeast gro inh | Lmaj promast | Diaph act CS | PMI act
CC1CCCC(NC(=O)COC(=O)c2sc3ccccc3c2Cl)C1C (centres undefined) | 1 | 6.3 | -3.9 | 1 | 0.9
COc1cc(OC)cc(C(=O)N2CCN=C2SCc2cccnc2)c1 | 1 | 4.4 | -5.1 | 1 | 1
Cc1cccc(C)c1NC(=O)CN(C)C(=O)/C=C/c1cccs1 | 1.1 | 7.5 | 52.4* | 1 | 1.1
COc1ccc(/C=N/Nc2cc(N(C)C)nc(N(C)C)n2)cc1 | 0.4 | 40.1 | 97.9* | 0.7 | 0.4
O=[N+]([O-])c1ccc(NC(=S)NCC(c2cccnc2)N2CCOCC2)cc1 (centres undefined) | 1 | -2.4 | 18.5 | 1.1 | 1.1
Cc1ccc(-n2c(SCC(=O)Nc3cccc(S(N)(=O)=O)c3)nc3ccccc32)cc1 | 1 | -28.9 | 77.8* | 0.7 | 0.8
O=C(c1ccc(F)cc1)C(CCCCCC(CN1CCOCC1)C(=O)c1ccc(F)cc1)CN1CCOCC1 (centres undefined) | 1 | 6.4 | 98.9* | 0.9 | 1
O=C(NCCCN1CCCCCC1)c1ccc2c(Cl)c3c(nc2c1)CCCC3 | 1.1 | 3.4 | 73.0* | 1.2 | 1.1
Cc1ccc(C(=O)NNC(=O)c2ccc3ncccc3c2)cc1 | 1.1 | 5.4 | 4.1 | 1 | 1.1
O=[N+]([O-])c1ccc(-c2ccc(/C=N/Nc3nc(NCc4ccccc4)nc(N4CCOCC4)n3)o2)cc1 | . | 6.4 | 13.5 | . | .
COc1ccc2[nH]c3c(NCc4ccco4)ncnc3c2c1 | 0.9 | 37.0 | 51.0* | 0.8 | 0.9
CC(C)NC(=O)CN1CCN(Cc2nc(C(c3ccccc3)c3ccccc3)no2)CC1 | 0.9 | -5.9 | -5.3 | 0.9 | 0.9
CCN(CCO)Cc1csc2ccc(Cl)cc12 | 1.2 | -8.0 | -2.2 | 0.9 | 1.1
O=S(=O)(NC1CCN(Cc2ccccc2)CC1)c1ccc2ccccc2c1 | 0.9 | 39.5 | 88.9* | 0.8 | 0.9
COc1ccc(OC)c(NC(=O)Nc2cc(C(=O)O)ccc2C)c1 | 0.9 | 0.9 | -8.2 | 1.1 | 1.2
S=c1nc[nH]c2c1sc1nc(-c3ccccc3)c3c(c12)CCCC3 | 0.9 | 97.2* | 32.1 | 0.7 | 0.9
O=C(OCc1nc2ccc(Cl)cc2n1CCO)c1ccccc1C(=O)c1ccccc1 | 1 | -7.0 | 60.2* | 0.9 | 1
O=C(Oc1ccccc1Cl)c1ccc(-n2cncn2)nc1 | 1.1 | 7.6 | -2.7 | 0.9 | 1
COc1cc(CC(=O)Nc2ccc3nc(C)sc3c2)cc(OC)c1OC | 1 | -5.8 | 49.2 | 0.9 | 0.9
Cc1cc(NC(=O)/C=C/c2ccccc2)c(C(C)C)cc1O | 0.9 | 0.8 | 10.5 | 0.9 | 0.9

Screening results (PubChem BioAssay)
